Screens as filed in PubChem BioAssay.
TRPC6 inhibitor: mouse TRPC6 channel inhibition | actives 1.1% (n = 310,000) | Q61143 | AID 2553 | B-score at 10 µM | HEK293-TRPC6, membrane potential dye, ACh-evoked depolarization; active compounds read low;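 active means B-score under library mean minus 3 SD, initial fluorescence not abnormally high, positive integrated signal ratio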;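 further: B-score derived from integrated fluorescence ratio over the kinetic read; more negative B-score means stronger inhibition of depolarization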
Target sequence (Q61143 whole entry, looked up): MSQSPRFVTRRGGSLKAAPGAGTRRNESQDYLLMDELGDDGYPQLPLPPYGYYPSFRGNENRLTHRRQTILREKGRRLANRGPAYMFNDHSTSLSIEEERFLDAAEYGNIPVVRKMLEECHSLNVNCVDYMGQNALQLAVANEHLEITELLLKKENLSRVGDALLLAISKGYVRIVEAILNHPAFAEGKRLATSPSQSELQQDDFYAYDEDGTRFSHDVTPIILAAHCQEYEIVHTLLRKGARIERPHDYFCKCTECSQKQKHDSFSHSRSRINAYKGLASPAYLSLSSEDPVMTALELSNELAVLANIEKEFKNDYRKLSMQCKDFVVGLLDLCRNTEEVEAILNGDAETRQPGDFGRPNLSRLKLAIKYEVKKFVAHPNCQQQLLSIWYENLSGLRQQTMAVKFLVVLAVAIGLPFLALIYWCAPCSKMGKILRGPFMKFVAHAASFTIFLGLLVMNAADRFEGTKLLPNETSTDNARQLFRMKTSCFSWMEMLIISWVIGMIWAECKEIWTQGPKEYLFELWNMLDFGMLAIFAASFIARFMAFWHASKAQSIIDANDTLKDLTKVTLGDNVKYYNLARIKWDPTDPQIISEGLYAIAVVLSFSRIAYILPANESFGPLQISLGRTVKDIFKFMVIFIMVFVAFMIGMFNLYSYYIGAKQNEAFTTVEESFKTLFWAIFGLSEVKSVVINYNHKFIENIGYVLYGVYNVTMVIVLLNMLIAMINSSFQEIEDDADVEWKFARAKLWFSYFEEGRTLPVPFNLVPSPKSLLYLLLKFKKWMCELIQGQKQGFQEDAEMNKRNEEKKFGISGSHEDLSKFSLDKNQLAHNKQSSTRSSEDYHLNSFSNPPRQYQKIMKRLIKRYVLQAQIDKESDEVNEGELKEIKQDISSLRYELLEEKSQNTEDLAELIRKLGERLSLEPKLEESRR
TRPC4 PAM: allosterically enhances the mouse TRPC4 cation channel. Q9QUQ5. HEK293 TRPC4beta/mu-opioid, DAMGO EC20, Fluo-4 Ca2+ flux; active compounds read high. B-score at 10 µM. actives 0.42% (n = 310,000);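 active means B-score of calcium response area above 5 SD of library B-scores, with initial fluorescence ratio within 5 SD of library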
TRPC4 agonist: activators of mouse TRPC4 channel; HEK293 TRPC4beta/mu-opioid, Fluo4 calcium fluorescence; active compounds read high; B-score at 10 µM; AID 2237; actives 0.49% (n = 310,000); Q9QUQ5;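 active means B-score above 5 SD of library B-scores, and initial fluorescence ratio not above library mean plus 5 SD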;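 further: positive B-score marks a calcium rise read as TRPC4 activation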
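system = HEK293 cells stably co-expressing mouse TRPC4beta and mu-opioid receptor | schedule = Fluo4 dye loading 45 min at room temperature, 110 s recording | measure = B-scored integrated calcium fluorescence ratio | signal = Fluo4 calcium-sensitive dye fluorescence, kinetic, 1 Hz baseline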
TRPC4 inh: TRPC4 (mouse) channel inhibition | Q9QUQ5 | HEK293 TRPC4beta/mu-opioid, DAMGO-evoked Fluo4 calcium flux; active compounds read low | B-score at 10 µM | actives 0.39% (n = 300,000);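 active means B-score over 3 SD under the library average, no early fluorescence shift, positive overall ratio signal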
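Test system – stable TRPC4beta/mu-opioid receptor HEK293 cells · Probe or stimulus – DAMGO, a submaximal dose followed by a maximal one · Dosing – one concentration per compound · Signal – Fluo4 calcium fluorescence by kinetic imaging, 5 s 1 Hz baseline · Evaluation – per-well B score of integrated baseline-normalized Fluo4 ratio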
TRPC6 activator: mouse TRPC6 channel activation; Q61143; HEK293-TRPC6 membrane potential dye fluorescence; active compounds read high; B-score at 10 µM; actives 0.13% (n = 310,000); AID 2550;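 active means B-score of the integrated fluorescence ratio above library mean plus 3 SD, and starting fluorescence ratio within library mean plus 5 SD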;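 further: higher score means more depolarization so channel activation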
Of the large screens only hits and unclear results are named; the others gave an inactive call. Sampled rows, rich in hits. Any-hit rate of the full collection: about 2.3%.

COC(=O)CCCCCN1C(=O)/C(=C\c2ccncc2)SC1=S	TRPC4 PAM 10
CN(CC(=O)NC1CCCc2ccccc21)C1CCCCC1 (stereo not given)	TRPC4 inh -5
CCOC(=O)C1(Cc2ccccc2Cl)CCN(C(=O)c2cnccn2)CC1	none
CCCCCc1c(O)nc(SCCN(C)C)[nH]c1=O	TRPC4 agonist 93
CC(CCc1ccccc1)NC(=O)C1CCN(S(=O)(=O)c2ccc(F)cc2)CC1 (stereo not given)	none
O=C(NC1CCCC1)c1sc(=S)n2c1[nH]c(=O)c1ccccc12	TRPC4 agonist 83
CCCCn1c(N)c(N(CCOC)C(=O)c2ccc(-c3ccc(C(C)=O)cc3)o2)c(=O)[nH]c1=O	TRPC4 PAM 92
c1ccc(CN2CCC(Nc3nc(-c4ccccc4)nc4ccccc34)CC2)cc1	TRPC6 inhibitor -6.58
O=C(CCCCn1c(=O)[nH]c2ccccc2c1=O)NC1CCN(Cc2ccccc2)CC1	TRPC4 agonist 86
COC(=O)c1cnn(-c2nc3c(C)cccc3s2)c1C	none
COc1ccccc1N1CCN(C(=O)c2ccccc2N(C)S(=O)(=O)c2ccc(C)cc2)CC1	none
CCOc1ccc(NS(=O)(=O)c2ccc(C(=O)N3CCC3)cc2)cc1	none
CC(=O)n1cc([C@@H]2C=C(C(=O)NCc3ccccc3)O[C@H](OCc3ccc(CO)cc3)C2)c2ccccc21	TRPC4 PAM 15
CCN1CCN(c2ccc(S(=O)(=O)N3CCCCC3)cc2NC(=O)Cc2c(F)cccc2Cl)CC1	TRPC4 PAM 11
S=C(NC1CCCCC1)N1CCN(C/C=C/c2ccccc2)CC1	none
O=C1Nc2ccccc2C12Nc1ccccc1-c1nc3ccccc3n12 (stereo not given)	none
O=C(CSc1nnc(NC(=O)c2c(F)cccc2Cl)s1)Nc1ccccc1F	none
Cc1ccc(-c2cc(C(=O)NCCCN3CCCC3)c3ccccc3n2)cc1C	TRPC4 PAM 15
Nc1nonc1OCCN1CCN(c2ccc([N+](=O)[O-])c3cccnc23)CC1	TRPC4 PAM 23, TRPC4 agonist 93
CC1CC(C)CN(CCCNC(=O)C2CCCN(c3ncnc4c3nc3n4CCCCC3)C2)C1 (stereo not given)	TRPC4 PAM 18
COc1ccc(C)cc1S(=O)(=O)Nc1ccc(F)c(Cl)c1	TRPC4 PAM 10
CCOC(=O)c1oc2ccccc2c1NC(=O)CN1CCOCC1	none
CC(=O)C(C(C)=O)c1cc(NS(=O)(=O)c2ccccc2)ccc1NS(=O)(=O)c1ccccc1	TRPC4 agonist 47
O=C(CSc1nnc(NC(=O)C2CC(=O)N(c3ccccc3)C2)s1)NCc1ccco1 (stereo not given)	none
O=C(CNc1ccc(Br)cc1)c1ccc(O)cc1	TRPC4 inh -8
NC(=S)Nc1cc2ccccc2c2ccccc12	TRPC4 PAM 14
O=C(c1ccccc1)c1ccc(OCC(O)CNCc2ccc(Cl)cc2)cc1 (stereo not given)	none
CO/N=C/c1ccc(N2CCN(C(=O)c3ccc(F)cc3)CC2)c([N+](=O)[O-])c1	none
N#CC1=C(N)OC2=C(CN(Cc3ccccc3)C/C2=C\c2cccnc2)C1c1cccnc1 (stereo not given)	none
COc1ccccc1C(=O)Nc1cccc2c1CCCC2	none
CC(C)NC(=O)COc1ccc2c(c1)C(=O)CC(C)(C)O2	none
CC(OCC(O)CN(C)CCOc1ccccc1)c1ccc(Cl)cc1 (stereo not given)	TRPC4 inh -6
COc1ccc(-c2cc(C(=O)NCC(c3ccccc3)N(C)C)c3ccccc3n2)cc1OC (stereo not given)	TRPC4 agonist 90
COc1ccc(S(=O)(=O)NCC2CCCN(Cc3cn(C)nc3C)C2)cc1 (stereo not given)	none
CCOc1cccc2sc(N(CCCN(C)C)C(=O)c3ccc(S(=O)(=O)N4CCc5ccccc5C4)cc3)nc12	none
CCc1ccc(OCC(=O)NNC(=O)C2CCC2)cc1	none
COc1cccc(/C=C2\SC(=S)N(NS(=O)(=O)c3ccc(C)cc3)C2=O)c1OC	TRPC4 inh -6
Cc1ccc(C(=O)OCCN2CCN(c3ncc(C(F)(F)F)cc3Cl)CC2)cc1	TRPC4 PAM 16
O=C(CN(C(=O)c1csnn1)c1ccc2c(c1)OCCO2)NCc1ccc(F)cc1	none
COc1ccc(N2C(=O)C3CCCN3C2c2cc(OC)c(OC)c(OC)c2)cc1 (stereo not given)	none
Cc1cc(SCC(=O)c2cccc([N+](=O)[O-])c2)nc(=O)[nH]1	TRPC4 PAM 41
CN(C)c1ccc(NC(=O)CSc2nnc(-c3ccco3)c(-c3ccco3)n2)cc1	TRPC6 inhibitor -5
Cc1ccc(NC(=O)CN(c2ccc(Cl)cc2)S(=O)(=O)c2cc([N+](=O)[O-])ccc2Cl)c(C)c1	none
CCCCn1nnc(NC(=O)c2ccc([N+](=O)[O-])cc2Cl)n1	none
OCC1(CCc2ccccc2)CCN(C/C=C/c2ccccc2)CC1	none
Cc1ccc(Oc2ccccc2NC(=O)CSCC(=O)Nc2cc(C)on2)cc1	TRPC4 inh -6
CC(C)CCN1CCN(CC(c2ccccc2)c2ccccc2)CC1CCO (stereo not given)	none
CCOc1cc(S(=O)(=O)NCc2cccnc2)c(C)cc1C	none
Oc1ccc(Cl)cc1C1=NNC(c2cccs2)C1 (stereo not given)	none
O=C(c1ccccc1F)N1CCN(c2ccc([N+](=O)[O-])c3cccnc23)CC1	TRPC4 PAM 29
COc1cc(O)c2c(=O)c(-c3ccc(O[C@@H]4O[C@H](CO)[C@@H](O)[C@H](O)[C@H]4O)cc3)coc2c1	none
COc1cc(-c2nc(CN(C)Cc3nnc(C)o3)c(C)o2)ccc1F	none
COc1ccc(C(CC(=O)O)NS(=O)(=O)c2ccc3c(c2)NC(=O)CO3)cc1 (stereo not given)	none
COCC(=O)Nc1ccc2c(c1)OCC(=O)N2Cc1ccc(C)cc1	none
COc1ccccc1C(=O)OC1CCCN(C)C1 (stereo not given)	TRPC4 PAM 10
COc1ccc(OC)c(C2C(C(=O)c3ccco3)=C(O)C(=O)N2CC2CCCO2)c1 (stereo not given)	none
OCCN1CCN(Cc2cc(Br)cc(Br)c2O)CC1	TRPC4 agonist 176
CC(C)Cn1c(N)c(C(=O)COC(=O)C2CC(=O)N(c3ccc4c(c3)OCCO4)C2)c(=O)n(C)c1=O (stereo not given)	none
CCOC(=O)CN1N=C(/C=C/c2ccc(C(C)C)cc2)CCC1=O	TRPC4 PAM 11
C/C(CC(=O)NC(C)(C)C)=N\NC(=O)COc1ccc(C)cc1Br	TRPC4 PAM 11
O=C(Nc1ccccc1)C1=C[C@H](c2ccccc2)C[C@H](OCc2ccc(CO)cc2)O1	TRPC4 PAM 12
CC(=O)C1=C(O)C(=O)N(Cc2ccco2)C1c1ccc2c(c1)OCO2 (stereo not given)	TRPC4 inh -7
S=c1[nH]nc(CSCCOc2ccc(Cl)cc2Cl)o1	none
CC(C)(C)N=C1NN=C(c2cc3ccccc3o2)CS1	TRPC4 PAM 11
Cc1cc(C)c2c(=O)n(CC(=O)NCCCN3CCN(c4ccccc4F)CC3)sc2n1	TRPC4 inh -5
Cc1ccc(NC(=O)Cc2c(O)c3ccccc3[nH]c2=O)c(C)c1	none
O=c1[nH]c(-[n+]2ccc3ccccc3c2)c(/C=N/N=C(\[O-])c2ccccc2)s1	TRPC4 inh -6
O=C(Nc1cc(SCCO)cc([N+](=O)[O-])c1)c1ccc(Br)o1	TRPC4 inh -5
CC(=O)Nc1ccc(C2(c3ccc(NC(C)=O)cc3)C(=O)Nc3ccccc32)cc1	TRPC4 agonist 58, TRPC4 inh -7
Cc1ccc(C(=O)NC2CCN(S(=O)(=O)c3ccccc3F)CC2)cc1	none
